Experiment: Toxicity liver stage against HepG2, at 10uM
Type: cell-based
Set-up: test concentration 10 uM, cell line HepG2-A16-CD81EGFP
Conditions: human, HepG2-A16-CD81EGFP cells; read-out: INHIBITION
Summary of the method: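 Uninfected HepG2-A16-CD81EGFP cells, 3 × 10^3 per well, 1536-well, plated on prespotted compound at 10 μM final, parasite-free screening media added to match infected plates; puromycin 10 μM positive, DMSO 0.5% negative; run in parallel with 48 h PbLuc assay at 37 °C, 5% CO2; viability by CellTiter-Glo luminescence, normalized to controls.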

| SMILES | cytotoxicity at 10 µM |
| --- | --- |
| NC(CC1CCCCC1)c1ccccc1 (stereo unspecified) | -4.8% |
| CCCC(=O)n1ccn(S(=O)(=O)c2ccc(C)cc2)c1=O | 8.08% |
| CCCC(O)CN1CCC(=O)N(CC)Cc2cc3c(cc21)OCO3 (stereo unspecified) | -18.5% |
| O=C1CCNc2cc3c(cc2CN1Cc1ccco1)OCO3 | 6.36% |
| CCN1Cc2cc(F)ccc2N(C(=O)C2CCC2)CCC1=O | -41.2% |
| Cc1cc2ccccc2n1CC(=O)N[C@@H](C)C(=O)O | 0.77% |
| Cc1cc(C)nc(N2CCC(C(=O)Nc3n[nH]c(CC(C)C)n3)CC2)n1 | 5.61% |
| COc1ccc(CC(C)(O)CNC(=O)NCc2cccs2)cc1 (stereo unspecified) | 5.62% |
| COC(=O)N1CCc2ccccc2C1C(=O)NCc1ccco1 (stereo unspecified) | -1.94% |
| O=C(Cc1ccccn1)N1C[C@@H](Oc2cccnc2)[C@H]2OCCC[C@H]21 | 7.8% |
| O=C1CC(c2ccccc2F)c2c(n3ccsc3nc2=O)N1 (stereo unspecified) | -5.93% |
| CCCN(C(=O)COCC)c1cccc(C)c1 | 0.727% |
| Cc1nc2[nH]cnc(NCCCN3CCOCC3)c-2n1 | -13.3% |
| CCN(CC)c1nc(Nc2cccc(C(=O)O)c2)nc2ccccc12 | 12% |
| CN1CCN(C(=O)c2[nH]nnc2Nc2ccccc2F)CC1 | 1.36% |
| Cc1nn(C)c(C)c1NC(=O)CCn1ncc2c(C)cccc21 | -10.8% |
| COCCC(=O)NCc1ccc(-c2ccccc2C(=O)O)cn1 | 1.92% |
| CNC(=O)[C@@H]1CN(Cc2ccccc2)C[C@H]1C(=O)c1ccc(F)cc1 | -0.17% |
| Cc1ncoc1C(=O)N1CCCC(c2ccc3c(N)nn(C)c3n2)C1 (stereo unspecified) | 2.76% |

| SMILES | cytotoxicity at 10 µM |
| --- | --- |
| Cc1cc(C(F)F)nn1C(C)C(=O)NCc1nccn1C (stereo unspecified) | 4.86% |
| CC(c1cc(O)nc(NC2CCCC2)n1)n1ncc2ccccc2c1=O (stereo unspecified) | 22.9% |
| CC(C)C(=O)N1CCCC([C@@H]2C[C@H](C(F)F)n3ncnc3N2)C1 (stereo partly specified) | -3.41% |
| CO[C@H]1CCN(C(=O)c2ccc3[nH]nnc3c2)C[C@@]12CCCO2 | -5.38% |
| Cc1ccnc(C2CCN(C(=O)CCn3ncc4ccccc43)C2)n1 (stereo unspecified) | -22.3% |
| CCn1cc(CN2CCN(CC(O)c3ccc(C)cc3C)CC2)cn1 (stereo unspecified) | -24.6% |
| c1ccc(-c2cc(CNCCN3CCOCC3)c3nnnn3c2)cc1 | -17.6% |
| c1ccc(CN2CCC(c3nccnc3-n3ccnc3)CC2)cc1 | -19.6% |
| O=C(c1ccc(Cl)cc1)N1CCC(N2CCNC2=O)CC1 | 12.6% |
| Cc1cc(C2CCCN2C(=O)Nc2cn[nH]c2)on1 (stereo unspecified) | 1.24% |
| CN1N=C(C(=O)NCCc2csc(-c3ccccc3)n2)CCC1=O | 0.621% |
| CCC(C)Oc1cc(C(=O)N(c2cccnc2)C(C)C)ccn1 (stereo unspecified) | 8.77% |
| COc1cc(NC(=O)N(C)CCC2CC2)ncn1 | -1.3% |
| Cn1nc(Br)c2c(=O)n(CCc3ccccc3)cnc21 | -1.4% |
| CCc1c(C(=O)N2CCOC(C)(C)C2)cnn1-c1ccccn1 | -7.92% |
| COC(=O)C1(NCC(=O)Nc2cc(C)ccc2OC)CCCCC1 | 4.02% |
| CC(Cn1ccnc1)NC(=O)NCCN1CCCCCC1=O (stereo unspecified) | -1.26% |
| N#CC1(NC(=O)c2nccc3ccccc23)CCSCC1 | 8.8% |
| Cc1cc(Cn2c(=O)c3c(C(F)(F)F)cc(C)nc3n2C)on1 | -0.976% |

| SMILES | cytotoxicity at 10 µM |
| --- | --- |
| CNC(=O)CC1CCN(C(=O)NCC2(c3ccccc3F)CC2)CC1 | 4.27% |
| CC(C)c1nc(C2CCCN2C(=O)c2ccc3nncn3c2)no1 (stereo unspecified) | -10.3% |
| CCS(=O)(=O)c1ccc(N2CCC(NC(=O)c3ccccn3)CC2)cc1 | 10.8% |
| COc1cc(C(=O)NS(=O)(=O)c2cncc(Br)c2)cc(Cl)c1OC | -2.21% |
| Cc1cnc(C(C)(C)NC(=O)NCc2ccc(C#N)cc2F)s1 | 15.1% |
| Cc1ccc(S(=O)(=O)NC(C)C#N)cc1Br (stereo unspecified) | 0.727% |
| CC(NC(=O)CCS(=O)(=O)C1CCCC1)c1nc(-c2ccccc2)c[nH]1 (stereo unspecified) | 1.05% |
| CC(C)N(C)Cc1ccccc1CNc1ccc2nncn2n1 | 0.425% |
| O=C(CCC1CCCO1)NCc1ccc(Br)cc1F (stereo unspecified) | 1.6% |
| CSCc1cc(F)ccc1CNCc1cccc(O)c1 | -3.58% |
| Cn1cnnc1C1CCCN(C(=O)c2cc(C3CC3)on2)C1 (stereo unspecified) | 5.14% |
| CN(CC1CCCN(S(C)(=O)=O)C1)c1cnn(C)c1 (stereo unspecified) | 2.56% |
| CCN(CC)C(=O)C1CCN(c2ccc(Cl)cc2C#N)CC1 | 12.2% |
| CN(Cc1cccs1)C(=O)Cn1cc(NC(=O)C(C)(C)C)cn1 | -3.52% |
| Cc1ccc(CNCc2nnc3n2CCCC3C(F)(F)F)o1 (stereo unspecified) | 19.5% |
| CCc1nc(CNC(=O)Nc2ccc(C(=O)NC)cc2C)cs1 | 16.4% |
| Cc1ccc(C(C)NC(=O)Cc2c(C)nc3c(c2C)c(=O)[nH]n3C)o1 (stereo unspecified) | -16.3% |
| O=C(Nc1cccc(CN2CCOC2=O)c1)N1CCOCC1 | -8.6% |

From ChEMBL document CHEMBL4513216, “Probing the Open Global Health Chemical Diversity Library for Multistage-Active Starting Points for Next-Generation Antimalarials” (ACS Infect Dis, 2020)
